# Compound activity as filed in PubChem BioAssay.
# MT stabilize HCS: microtubule stabilizers in HeLa cells, primary screen, imaging, high-content imaging. HeLa tubulin immunostaining HCS, 24 h; share of cells brighter than vehicle mean+2SD. actives 0.83% (n = 200,000). % tubulin-high responders, % at 10 µM. AID 2205, 2009;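 active = plate Z-score above 3 for both tubulin-high and condensed-nucleus cell shares, with cell loss under 80%, at 10 µM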;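 note: anti alpha tubulin signal scored within the nucleus-defined area of each cell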
# CHOP inhibitor: inhibitors of CHOP promoter induction, primary screen, cell-based, unfolded protein response, luciferase reporter; CHO-K1 CHOP-promoter luciferase, tunicamycin-induced, 15-18 h; actives 3.8% (n = 220,000); inhibition, % at 10 µM;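 active = compounds that reduced the stress-induced luciferase reporter signal by more than about 70% of percent inhibition, limit read from the data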
# Autophagy HCS: autophagy modulators in MEF cells, primary screen, imaging, high-content, MEF GFP-LC3; MEF GFP-LC3 puncta imaging; test concentration mostly 10 µM; calls only at 10 µM (by protocol); actives 0.98% (n = 190,000); AID 463193, 2010;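 active = percentage of spot-positive cells more than 3 SD above its plate mean, without a fluorescence outlier flag or 80% toxicity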
# L major viab: Leishmania major promastigote growth inhibition, primary screen; actives 9% (n = 200,000); AID 1063, 2008; inhibition, % at 10 µM; Leishmania major promastigotes, resazurin fluorescence viability; in the data active = inhibition above about 50%;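 note: promastigotes grown with compound for 44 hours at 28 °C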
# Dynein transport: inhibitors of GR-EGFP nuclear translocation, primary screen, dynein cargo transport inhibitor project, imaging, high-content, 3617.4 mouse cells; test concentration mostly 20 µM; stimulated with dexamethasone, 1 µM; stronger effect = lower value; z-score, hits read low; actives 0.47% (n = 220,000); AID 1381, 2008;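 active = plate z-score of nuclear minus cytoplasmic receptor signal below a set negative limit, without overly bright fluorescence or cell loss, cut at about -3.5 in these data, passing the limit was not always enough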;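 note: z-score of nuclear minus cytoplasmic ring GR-EGFP intensity difference per well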
#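 medium = tetracycline-free induction medium containing charcoal-stripped FBS | probe or stimulus = dexamethasone, 1.0 µM final | timing = 48 h induction, then 1 h compound, then 30 min agonist, 37 °C | detection = automated 10x imaging of fixed Hoechst-stained cells | read-out basis = nuclear versus cytoplasmic GR-EGFP signal, averaged per well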
# bCat nuc transl: modulators of beta-catenin nuclear translocation, primary screen, imaging, HeLa cells, immunofluorescence, high-content; nuclear translocation activity, % at 5 µM; actives 0.3% (n = 190,000); AID 1665, 2009;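 active = nuclear translocation activity above 50% at 5 µM, with a well cell count of 50 or more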;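 note: per-cell ratio of nuclear to cytoplasmic median beta-catenin stain intensity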
#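 Read-out: Nuclear/cytoplasmic beta-catenin signal ratio, % activation | Assay system: Human HeLa cell line | Times: 24 h compound exposure at 37°C, 5% CO2 | Signal: Fluorescence imaging of beta-catenin antibody stain plus DAPI | Dosing: 5 µM primary, 0.02–20 µM confirmation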
# A number is an active result; - = inactive; . = no result given; + = active, no number. Only some compounds are listed: those with a hit (about 12% of all), similar ones and a draw of the others.
SMILES,MT stabilize HCS,CHOP inhibitor,Autophagy HCS,L major viab,Dynein transport,bCat nuc transl
COc1ccc(N2CCN(C(=O)C(C)(C)Oc3ccc(Cl)cc3)CC2)cc1,-,-,.,98.2,-,-
CCC/C(O)=C1\C(=O)CC(c2ccccc2)CC1=NCCc1c(C)[nH]c2ccc(C)cc12 (centres undefined),-,-,-,57.8,-,-
COc1cc(/C=N/NC(=O)COc2ccc(Cl)cc2)ccc1OS(=O)(=O)c1ccc(C)cc1,-,-,-,98.7,-,-
COC(=O)c1c(C)oc2ccc(N(C(=O)Oc3ccccc3)S(=O)(=O)c3ccc(Cl)c([N+](=O)[O-])c3)cc12,-,83,-,-,-,-
CCOC(=O)c1[nH]c(C)c(C(=O)c2ccc(C)cc2)c1C,44,.,-,-,-,.
COc1ccc(N(CC(=O)Nc2ccc3c(c2)OCO3)S(=O)(=O)c2ccccc2)cc1OC,.,-,.,.,-,-
Cc1ccc(Nc2nnc(SCC(=O)NC(Cc3c[nH]c4ccccc34)C(=O)O)s2)cc1 (centres undefined),-,-,-,-,-,-
O=C(NN=C1CCCCCCCCCCC1)c1ccncc1,-,-,-,-,-,.
Cc1onc(-c2ccccc2Cl)c1C(=O)N1C=CC(C(F)(F)Cl)=NCC1,-,-,-,-,-,.
O=C(O)CCC(=O)N1CCN(c2nc(-c3ccccc3Cl)c3cc(Br)ccc3n2)CC1,-,-,-,-,-,.
COc1ccc(-c2nnnn2-c2ccccc2OC)cc1,20,.,-,-,-,-
CCOC(=O)c1c(NC(=O)CCN2CCOCC2)sc(C)c1-c1ccccc1,-,-,-,52,-,-
CCCOc1ccccc1NC(=O)/C=C/C(N)=O,-,-,-,100.5,-,.
COc1cc(C(=O)OCC(=O)Nc2ccc(C(C)=O)cc2)ccc1OCC(=O)N1CCOCC1,-,-,-,66,-,-
COc1ccc(-c2noc(CSc3nnc(CCc4ccccc4)n3-c3ccccc3)n2)cc1OC,-,-,-,72.0,-,.
c1ccc(-c2c(-c3ccccc3)n(Cc3ccco3)c3ncnc(NCCCn4ccnc4)c23)cc1,-,-,-,100,-,-
O=C(SCC(O)C(O)CS)c1cccs1 (centres undefined),.,-,.,.,-,-
c1ccc(-c2noc(CN3CCN(c4ccccc4)CC3)n2)cc1,-,86,-,-,-,.
CC(=O)c1ccc(Oc2nc3c(c(=O)n(C)c(=O)n3C)n2C)cc1,-,-,-,-,-,-
CC(SCC(=O)NC(C)C1CC2CCC1C2)C(=O)O (centres undefined),-,-,-,-,-,-
CCN1C(=O)C(CC(=O)Nc2ccc(OC)cc2)N(Cc2cccnc2)C1=S (centres undefined),-,-,-,-,-,.
FC(F)c1nc2ccccc2[nH]1,-,-,-,-,-,-
COc1cc(/C=C2\C(=O)ON=C2c2ccccc2)cc(OC)c1OC,-,-,-,-,-,-
COc1ccc(CN(C(=S)Nc2ccccc2)C2CC(=O)N(c3ccc(F)cc3)C2=O)cc1 (centres undefined),-,-,-,91,-,-
CC(C)CN1CN(Cc2ccccc2)CNC1=S,-,-,-,-,-,-
SMILES,MT stabilize HCS,CHOP inhibitor,Autophagy HCS,L major viab,Dynein transport,bCat nuc transl
CCCCCCc1cc2cc(S(=O)(=O)c3ccc(F)c(Cl)c3)c(=O)oc2cc1O,-,91,-,-,-,-
CC(C)[C@H](NC(=O)c1ccccc1F)C(=O)Nc1nc2c(s1)CCCC2,-,-,-,-,-,-
Cc1nn(-c2ccccc2)c(N)c1-c1ccccc1,-,-,-,-,-,-
O=C(CSc1nnc(Cc2ccccc2)n1Cc1ccco1)NC12CC3CC(CC(C3)C1)C2,-,72.0,-,-,-,.
Cc1ccc2nc(NNC(=O)c3ccc(S(=O)(=O)N4CCc5ccccc5C4)cc3)sc2c1,-,-,-,99.5,-,-
Nn1c(SCC(=O)NC(=O)Nc2ccc3c(c2)OCCO3)nnc1C1CC1,-,-,-,-,-,-
CCC(C)n1cnc2c(c1=O)c1nc3ccccc3nc1n2-c1ccc2c(c1)OCCO2 (centres undefined),-,83,-,-,-,-
Cn1c(NCCc2ccccc2)cc(=O)n(C)c1=O,-,-,-,-,-,-
COc1cc(OC)cc(C(=O)NC(=S)NNC(=O)c2cnccn2)c1,-,-,-,100.4,-,-
Cc1ccnc(SCCn2c(N3CCOCC3)nc3c2c(=O)n(C)c(=O)n3C)n1,-,.,-,-,-,.
Cc1[nH]c(C(=O)N/N=C/c2ccc(C(=O)O)cc2)c(C)c1C(=O)N/N=C/c1ccc(C(=O)O)cc1,-,-,-,-,-,-
CCn1c2ccccc2c2cc(NC(=O)C(=O)N3CCOCC3)ccc21,-,-,-,-,-,-
CCc1ccc(CNC(=O)c2cc3c(C)nc4ccccc4c3o2)cc1,-,80,.,-,-,-
COC(=O)C(C)NS(=O)(=O)c1ccc(NC(C)=O)cc1 (centres undefined),-,-,-,-,-,-
COC(=O)c1ccccc1NC(=O)COC(=O)C1CCCCC1,.,-,.,.,-,-
Cc1cc(=O)n2[nH]c(CCC(=O)O)nc2n1,.,-,.,.,-,-
CN(C(=O)COc1ccccc1C(=O)NCCOc1ccccc1)c1ccccc1,-,79.2,-,-,-,-
CCOC(=O)c1c(-c2ccc(OC)cc2)csc1NC(=O)CCN1CCOCC1,-,-,-,84,-,-
O=[N+]([O-])c1cccc(/C=N/Nc2nc(N3CCCCC3)nc(N3CCCCC3)n2)c1,-,-,-,76,-,.
CCCn1c(=O)c(C(=O)NCc2ccc(OC)c(OC)c2)c(O)c2ccccc21,-,-,-,-,-,-
COc1ccccc1CNC(=O)C1CC(c2cccc([N+](=O)[O-])c2)=NO1 (centres undefined),48,-,-,-,-,-
O=c1oc2cc(OCc3ccc([N+](=O)[O-])cc3)ccc2c2c1CCCC2,-,77,-,-,-,-
O=C(CN(C(=O)Cn1nnc(-c2cccs2)n1)c1ccc2c(c1)OCCO2)NCc1ccccc1,-,-,-,95,-,-
Nc1nc(CN2CCC(Cc3ccccc3)CC2)nc(Nc2ccccc2)n1,-,-,-,100.3,-,-
O=C(c1ccco1)N1CCN(Cc2cn[nH]c2-c2cccc3ccccc23)CC1,.,-,.,.,-,-
O=C(/C=C/c1cccc([N+](=O)[O-])c1)c1ccc2c(c1)OCCO2,-,-,-,98,-,-
Cc1ccc(NC(=S)N(CCCN2CCN(C)CC2)Cc2cccs2)cc1C,-,-,+,-,-,-
C/C(=C\c1ccccc1)CN1CCN(Cc2ccc(C)o2)C(CCO)C1 (centres undefined),-,-,-,83,-,-
